Experimental data published in ChEMBL document CHEMBL1138014, “1-(2-Aminoethyl)-3-(arylsulfonyl)-1H-indoles as novel 5-HT6 receptor ligands” (Bioorg Med Chem Lett, 2004).

What was measured:
Format in all cases: cell-based
[1] = target: T1, 5-hydroxytryptamine receptor 6 (Homo sapiens, UniProt P50406); test: Percent inhibitory activity against human 5-hydroxytryptamine 6 receptor transfected in HeLa cells at 1 uM
[2] = target: T1, 5-hydroxytryptamine receptor 6; test: Binding affinity against human 5-hydroxytryptamine 6 receptor transfected in HeLa cells
[3] = target: T1, 5-hydroxytryptamine receptor 6; test: Inhibitory potency against human 5-hydroxytryptamine 6 receptor transfected in HeLa cells in cAMP assay
Outline: (§1)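 Human 5-HT6 receptor stably transfected into HeLa cells. Cells were washed with Krebs buffer, then preincubated for 5 min at 37°C in Krebs with 500 µM IBMX. They were then exposed to test compound (0.1–10,000 nM) for 10 min at 37°C. The reaction was stopped with 0.5 M perchloric acid, and intracellular cAMP was measured by scintillation proximity radioimmunoassay.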

[4] = target: T1, 5-hydroxytryptamine receptor 6; test: Inhibitory concentration against human 5-hydroxytryptamine 6 receptor transfected in HeLa cells in cAMP assay; outline: as §1

T1 sequence (P50406 whole entry): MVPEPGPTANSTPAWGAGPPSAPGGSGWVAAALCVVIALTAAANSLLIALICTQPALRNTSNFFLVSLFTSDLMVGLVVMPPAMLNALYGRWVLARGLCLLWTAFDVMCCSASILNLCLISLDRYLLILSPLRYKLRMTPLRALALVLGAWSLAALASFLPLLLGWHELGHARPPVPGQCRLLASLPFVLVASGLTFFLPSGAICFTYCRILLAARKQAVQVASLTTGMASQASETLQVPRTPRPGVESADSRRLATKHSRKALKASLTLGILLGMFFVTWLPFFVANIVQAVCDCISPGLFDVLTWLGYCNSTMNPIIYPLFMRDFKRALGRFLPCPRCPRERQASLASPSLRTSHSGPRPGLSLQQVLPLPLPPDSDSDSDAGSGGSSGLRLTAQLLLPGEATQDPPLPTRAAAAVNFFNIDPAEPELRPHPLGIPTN

inhibition [1] [%]	Ki [2] [nM]	Imax [3] [%]	IC50 [4] [nM]	Compound
55				COc1ccc2c(c1)c(S(=O)(=O)c1ccccc1)cn2CCN1CCCCC1
	27			NCCn1cc(S(=O)(=O)c2ccccc2)c2cc(F)ccc21
	15.5			CNCCn1cc(S(=O)(=O)c2ccccc2)c2ccccc21
		100	792	CN(C)CCn1cc(S(=O)(=O)c2ccccc2OC(F)(F)F)c2ccccc21
78				COc1ccc2c(S(=O)(=O)c3ccccc3)cn(CCN)c2c1
	5.7	97	359	CNCCn1cc(S(=O)(=O)c2cccc3ccccc23)c2ccccc21
42				CN(C)CCn1cc(S(=O)(=O)c2ccccc2)c2ccc(C#N)cc21
86				COc1ccc2c(c1)c(S(=O)(=O)c1ccccc1)cn2CCN
	3.7	97	47	CN(C)CCn1cc(S(=O)(=O)c2cccc3ccccc23)c2ccccc21

Compound	inhibition [1] [%]	Ki [2] [nM]	Imax [3] [%]	IC50 [4] [nM]
CNCCc1cn(S(=O)(=O)c2ccccc2)c2ccccc12		5		
COc1cccc2c(S(=O)(=O)c3ccccc3)cn(CCN(C)C)c12			80.5	23
NCCc1cn(S(=O)(=O)c2ccccc2)c2ccccc12		10.3		
